From ChEMBL document CHEMBL1123966, “Ring-substituted [1,2-bis(4-hydroxyphenyl)ethylenediamine]dichloroplatinum (II) complexes: compounds with a selective effect on the hormone-dependent mammary carcinoma” (1988)
Several values for one entry are separate records, joined by “and”; a condition that tells them apart may be missing. Equal entries are not always repeated.

What was measured:
[1] = Cell growth inhibition of MXT-ER+ breast cancer cells at a dose of 8 mg; assay type: functional; conditions: Mus musculus; Cancer cell lines
Outline: (§1)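 Hormone-dependent MXT mammary carcinoma (ER+) model. Equimolar doses (2 × 10⁻⁵ M/kg) were given sc three times weekly (Mon, Wed, Fri) as a solution or suspension in polyethylene glycol 400/H₂O (1:1); some agents were given in olive oil. Median tumor weight was taken at the end of 6 weeks of therapy and given as T/C %. Significance was tested by the Wilcoxon-Mann-Whitney U test.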

Mus musculus [2] = organism: Mus musculus; assay: Uterotrophic effect in BDF1 mouse measured as([weight of uterus (mg)/body weight (g)] *100); assay type: functional
Outline: (§2)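 Female BDF1 mice carrying MXT ER+ mammary carcinoma were dosed in olive oil, sc, three times a week, for 6 weeks. At the end of therapy, uterotropic effect = [uterus dry weight (mg)/body weight (g)] × 100, given as mean ± SD and as T/C % versus control. Significance was by the U test.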

Mus musculus [3] = organism: Mus musculus; assay: Uterotrophic effect in BDF1 mouse at a dose of 8 mg; assay type: functional, Uterus
Outline: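 Uterus of BDF1 mice in the MXT ER+ study. Equimolar dosing at 2 × 10⁻⁵ M/kg, sc in olive oil three times a week (Mon/Wed/Fri). Uterine response = [uterus dry weight (mg)/body weight (g)] × 100, determined at the end of the 6-week therapy; U test.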

Mus musculus [4] = organism: Mus musculus; assay: Median tumor weight of MXT ER+ (mammary carcinoma) determined at the end of 6 week therapy at a dose of 8 mg; assay type: functional
Outline: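 BDF1 mice with hormone-dependent MXT mammary carcinoma (ER+). Equimolar dosing at 2 × 10⁻⁵ M/kg, given sc in olive oil three times a week (Mon/Wed/Fri) for 6 weeks. Median tumor weight was taken at the end of therapy and compared with controls by the Wilcoxon–Mann–Whitney U test.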

Mus musculus [5] = assay: Uterotrophic effect in BDF1 mouse at a dose of 10.9 mg/kg; assay type: functional, organism-based; set-up: dose 10.9 mg/kg; conditions: Uterus
Outline: (§3)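 Uterus of BDF1 mice in the MXT ER+ study. Equimolar dosing at 2 × 10⁻⁵ M/kg, sc in PEG 400/H₂O 1:1 three times a week (Mon/Wed/Fri). Uterine response = [uterus dry weight (mg)/body weight (g)] × 100, determined after 6 weeks of therapy; U test.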

[6] = Cell growth inhibition MXT-ER+ breast cancer cells at a dose of 10.9 mg/kg; assay type: functional, organism-based; set-up: dose 10.9 mg/kg; conditions: Mus musculus, Cancer cell lines; outline: as §1
MDA-MB-231 [7] = assay: Incorporation of [3H]- thymidine into hormone independent MDA-MB-231 breast cancer cells; assay type: functional, cell-based; conditions: Homo sapiens
[8] = Cell growth inhibition MXT-ER- breast cancer cells at a dose of 10.9 mg/kg; assay type: functional, organism-based; set-up: dose 10.9 mg/kg; conditions: Mus musculus, Cancer cell lines
Outline: (§4)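 Hormone-independent MXT mammary carcinoma (ER−) in mice. Equimolar doses (2 × 10⁻⁵ M/kg) were given sc three times a week (Mon, Wed, Fri) in polyethylene glycol 400/H₂O (1:1), or in olive oil for some agents. Median tumor area was measured at the end of a 2-week therapy and expressed as T/C %.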

MDA-MB-231 [9] = assay: Cell growth inhibition in hormone independent MDA-MB-231 breast cancer cells; assay type: functional, cell-based; conditions: Homo sapiens
Mus musculus [10] = assay: Median tumor weight of MXT (mammary carcinoma) ER+ determined at the end of 6 week therapy at a dose of 10.9 mg/kg; assay type: functional, organism-based; set-up: dose 10.9 mg/kg; outline: as §1
MCF7S [11] = assay: Cell growth inhibition in hormone dependent MCF 7 breast cancer cells; assay type: functional, cell-based; conditions: Homo sapiens
MDA-MB-231 [12] = assay: Incorporation of [3H]- thymidine in hormone independent MDA-MB-231 breast cancer cells; assay type: functional, cell-based; conditions: Homo sapiens
MCF7S [13] = assay: Incorporation of [3H]- thymidine in hormone dependent MCF-7 breast cancer cells; assay type: functional, cell-based; conditions: Homo sapiens
Mus musculus [14] = assay: Uterotrophic effect in BDF1 mouse at a dose of 13.4 mg/kg; assay type: functional, organism-based; set-up: dose 13.4 mg/kg; conditions: Uterus; outline: as §3
[15] = Cell growth inhibition of MXT-ER+ breast cancer cells at a dose of 13.4 mg/kg; assay type: functional, organism-based; set-up: dose 13.4 mg/kg; conditions: Mus musculus, Cancer cell lines; outline: as §1
Mus musculus [16] = assay: Median tumor weight of MXT ER+ determined at the end of 6 week therapy at a dose of 13.4 mg/kg; assay type: functional, organism-based; set-up: dose 13.4 mg/kg
Outline: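 BDF1 mice with hormone-dependent MXT mammary carcinoma (ER+). Equimolar dosing at 2 × 10⁻⁵ M/kg, given sc three times a week (Mon/Wed/Fri) for 6 weeks as a solution or suspension in PEG 400/H₂O 1:1. Median tumor weight was taken at the end of therapy; U test (Wilcoxon, Mann, Whitney).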

[17] = Cell growth inhibition of MXT-ER- breast cancer cells at a dose of 13.4 mg/kg; assay type: functional, organism-based; set-up: dose 13.4 mg/kg; conditions: Mus musculus, Cancer cell lines; outline: as §4
Mus musculus [18] = assay: Uterotrophic effect in BDF1 mouse at a dose of 0.6 mg/kg (1.5*10e-6 M/kg); assay type: functional, Uterus; outline: as §2
Rattus norvegicus [19] = organism: Rattus norvegicus; assay: No. of tumors occurring at a dose of 1.9 mg in DMBA - induced hormone dependent mammary carcinoma in rat; assay type: functional
Outline: (§5)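 DMBA-induced, hormone-dependent mammary carcinoma in Sprague-Dawley rats. Dose is per kg body weight per day, given three times a week, sc, as suspension or solution in polyethylene glycol 400/H2O 1:1, for 4 weeks. Tumors were counted at start (B) and as new tumors (NT). Outcomes were scored as % complete remission (not palpable), partial remission, no change and progression, with % change in tumor area.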

Rattus norvegicus [20] = organism: Rattus norvegicus; assay: Percent of tumors with partial remission at a dose of 1.9 mg in DMBA - induced, hormone dependent mammary carcinoma in rat; assay type: functional; outline: as §5
[21] = Median tumor weight of MXT ER+ (mammary carcinoma) determined at the end of 6 week therapy at a dose of 0.6 mg/kg (1.5*10e-6 M/kg); assay type: functional, Mus musculus
Outline: (§6)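 MXT mammary carcinoma (hormone-dependent, ER+) in BDF1 mice. Doses given in olive oil, sc, three times a week, for 6 weeks. Median tumor weight was measured at the end of therapy and expressed as T/C %. Significance was by the Wilcoxon-Mann-Whitney U test.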

Rattus norvegicus [22] = organism: Rattus norvegicus; assay: Percent change of tumor area at 28 day of therapy at a dose of 1.9 mg in DMBA - induced hormone dependent mammary carcinoma in rat; assay type: functional; outline: as §5
[23] = Cell growth inhibition of MXT-ER+ breast cancer cells at a dose of 1.8 mg/kg (4.6 *10e-6 M/kg); assay type: functional, organism-based; set-up: dose 1.8 mg/kg; conditions: Mus musculus, Cancer cell lines; outline: as §6
Rattus norvegicus [24] = organism: Rattus norvegicus; assay: Percent of tumors with no change at a dose of 1.9 mg in DMBA - induced hormone dependent mammary carcinoma in rat; assay type: functional; outline: as §5
Rattus norvegicus [25] = organism: Rattus norvegicus; assay: No. of tumors at the beginning of the test at dose of 1.9 in DMBA - induced, hormone dependent mammary carcinoma in 8 rat; assay type: functional; outline: as §5
[26] = Median tumor weight of MXT ER+ determined at the end of 6 week therapy at a dose of 0.6 mg/kg (1.5*10e-6 M/kg); assay type: functional, Mus musculus; outline: as §6
Mus musculus [27] = assay: Uterotrophic effect in BDF1 mouse at a dose of 1.8 mg/kg (4.6 *10e-6 M/kg); assay type: functional, Uterus; outline: as §2
Rattus norvegicus [28] = organism: Rattus norvegicus; assay: Percent of tumors with complete remission at a dose of 1.9 mg in DMBA - induced, hormone dependent mammary carcinoma in rat; assay type: functional; outline: as §5
[29] = Cell growth inhibition of MXT-ER+ breast cancer cells at a dose of 5.3 mg/kg ([…]); assay type: functional, organism-based; set-up: dose 5.3 mg/kg; conditions: Mus musculus, Cancer cell lines; outline: as §6
Rattus norvegicus [30] = organism: Rattus norvegicus; assay: Percent of tumors with progression at a dose of 1.9 mg in DMBA - induced hormone dependent mammary carcinoma in rat; assay type: functional; outline: as §5
[31] = Cell growth inhibition of MXT-ER+ breast cancer cells at a dose of 0.6 mg/kg (1.5*10e-6 M/kg); assay type: functional, organism-based; set-up: dose 0.6 mg/kg; conditions: Mus musculus, Cancer cell lines; outline: as §6
[32] = Median tumor weight of MXT ER+ determined at the end of 6 week therapy at a dose of 5.3 mg/kg (1.4*10e-5 M/kg); assay type: functional, Mus musculus; outline: as §6
Rattus norvegicus [33] = organism: Rattus norvegicus; assay: Percent change of in body weight at 7 day of therapy at a dose of 1.9 mg in DMBA - induced hormone dependent mammary carcinoma in rat; assay type: functional

CC/C(=C(\c1ccccc1)c1ccc(OCCN(C)C)cc1)c1ccccc1 [TAMOXIFEN]
T/C [1]: 3% | Effect (Mus musculus [2]): 72.3 | T/C (Mus musculus [3]): 80% | Med tumor weight (Mus musculus [4]): 16 mg

meso-4-PtCl2(2-F)
T/C (Mus musculus [5]): 100% | T/C [6]: 30% | Effect (Mus musculus [2]): 89.9 | ED50 (MDA-MB-231 [7]): 900 nM | T/C [8]: 60% | ED50 (MDA-MB-231 [9]): 1500 nM | T/C (MDA-MB-231 [9]): 21% | Med tumor weight (Mus musculus [10]): 143 mg | ED50 (MCF7S [11]): 4800 nM | T/C (MCF7S [11]): 49% | T/C (MDA-MB-231 [12]): 12% | ED50 (MCF7S [13]): 1500 nM | T/C (MCF7S [13]): 16%

meso-7-PtCl2(2-Br)
T/C (Mus musculus [14]): 99% | Effect (Mus musculus [2]): 89.3 | ED50 (MDA-MB-231 [7]): 1200 nM | ED50 (MDA-MB-231 [9]): 4300 nM | T/C (MDA-MB-231 [9]): 43% | T/C [15]: 12% | Med tumor weight (Mus musculus [16]): 57 mg | ED50 (MCF7S [11]): 3100 nM | T/C (MCF7S [11]): 30% | T/C [17]: 65% | T/C (MDA-MB-231 [12]): 13% | ED50 (MCF7S [13]): 1400 nM | T/C (MCF7S [13]): 15%

NC(c1c(Cl)cc(O)cc1Cl)C(N)c1c(Cl)cc(O)cc1Cl (configuration not stated)
T/C (Mus musculus [18]): <158% | No. of tumors (Rattus norvegicus [19]): 3 | Tumors (Rattus norvegicus [20]): 4% | Med tumor weight [21]: 91.5 mg | Effect (Mus musculus [2]): 134 and 201 | Change (Rattus norvegicus [22]): 154% | T/C [23]: < 12% | Tumors (Rattus norvegicus [24]): 7% | No. of tumors (Rattus norvegicus [25]): 26 | Med tumor weight [26]: 62.5 mg | T/C (Mus musculus [27]): 239% | Tumors (Rattus norvegicus [28]): 11% | T/C [29]: < 12% | Tumors (Rattus norvegicus [30]): 78% | T/C [31]: < 18% | Med tumor weight [32]: 61 mg | Change (Rattus norvegicus [33]): -1.5%
